{"source": "ChEMBL document CHEMBL3856278", "about": "“Antitumor Activity of Lankacidin Group Antibiotics Is Due to Microtubule Stabilization via a Paclitaxel-like Mechanism” (J Med Chem, 2016)", "key": {"T47D [1]": {"system": "T47D", "assay": "Stabilization of microtubule network in human T47D cells at 100 nM after 2 hrs by DAPI staining-based immunofluorescence assay", "type": "cell-based", "in_short": "(§1)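 T47D cells in RPMI1640 with 2 mM L-glutamine, 10% FBS, 0.01 mg/mL insulin and 1 mM pyruvate were seeded on coverslips, synchronized, then given drug 2 h (1% DMSO solvent control). Anti-tubulin antibody with Alexa Fluor 488 secondary and 0.1 μg/mL DAPI for DNA; epifluorescence at 63×, interphase networks and mitotic spindles scored.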"}, "Sus scrofa [2]": {"species_on_record": "Sus scrofa", "assay": "Induction of porcine tubulin polymerization assessed as increase in final polymer mass at 10 uM measured every 94 secs", "in_short": "(§2)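 Assembly followed at 37 °C by OD340 every 94 s for 61 cycles. Averaged curves from three runs were analysed for nucleation, Vmax and final polymer mass.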"}, "Sus scrofa [3]": {"species_on_record": "Sus scrofa", "assay": "Stabilization of rhodamine labeled porcine microtubule assessed as appearance of long strands microtubules at 10 uM after 5 mins by upright fluorescence microscopic analysis", "in_short": "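Rhodamine-labeled tubulin mixed 1:4 with unlabeled tubulin to 5 mg/mL in G-PEM (12% glycerol, pH 7.0). Polymerized 20 min at 37 °C, then drug added to 10 μM and incubated 5 min more at 37 °C. Diluted to 1.3 mg/mL and imaged immediately by fluorescence microscopy with a 40× oil objective.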"}, "Sus scrofa [4]": {"species_on_record": "Sus scrofa", "assay": "Induction of porcine tubulin polymerization assessed as maximum growth rate at 10 uM measured every 94 secs (reference value: 13 milliOD/min)", "in_short": "as §2"}, "T47D [5]": {"system": "T47D", "assay": "Stabilization of interphase microtubule network in human T47D cells assessed as disruption of mitotic spindles at 100 nM after 2 hrs by DAPI staining-based immunofluorescence assay", "type": "cell-based", "in_short": "as §1"}, "Sus scrofa [6]": {"species_on_record": "Sus scrofa", "assay": "Induction of porcine tubulin polymerization assessed as bypass of nucleation phase at 10 uM measured every 94 secs", "in_short": "(§3)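 Plate prewarmed to 37 °C; OD340 read at 37 °C every 94 s for 61 cycles with orbital shaking. Runs in triplicate, duplicate for mebendazole; the averaged curve gave phase lengths, Vmax and final polymer mass.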"}, "[7]": {"assay": "(§4) Binding affinity to free porcine brain tubulin dimers after 30 mins by fluorescence quenching assay", "parameters": "species or system Sus scrofa", "in_short": "(§5)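 Free tubulin dimers (porcine brain tubulin, or recombinant human αI-βI) at 2 μM final in 10 mM sodium phosphate, 10 mM MgCl2, 1 mM GTP, 0.5% DMSO, 250 mM sucrose, pH 7.0. Held on ice 10 min, then ligand added at 5–100 μM final. Incubated 30 min at 25 °C, then rotated 1 h at room temperature. Tryptophan emission read at 310–400 nm with 295 nm excitation. Kd derived by Stern–Volmer fit.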"}, "Sus scrofa [8]": {"species_on_record": "Sus scrofa", "assay": "as §4", "in_short": "as §5"}, "[9]": {"biological_target": "Tubulin alpha-1A /beta chains (Homo sapiens, UniProt P07437+Q71U36)", "sequence (P07437 whole entry, looked up)": "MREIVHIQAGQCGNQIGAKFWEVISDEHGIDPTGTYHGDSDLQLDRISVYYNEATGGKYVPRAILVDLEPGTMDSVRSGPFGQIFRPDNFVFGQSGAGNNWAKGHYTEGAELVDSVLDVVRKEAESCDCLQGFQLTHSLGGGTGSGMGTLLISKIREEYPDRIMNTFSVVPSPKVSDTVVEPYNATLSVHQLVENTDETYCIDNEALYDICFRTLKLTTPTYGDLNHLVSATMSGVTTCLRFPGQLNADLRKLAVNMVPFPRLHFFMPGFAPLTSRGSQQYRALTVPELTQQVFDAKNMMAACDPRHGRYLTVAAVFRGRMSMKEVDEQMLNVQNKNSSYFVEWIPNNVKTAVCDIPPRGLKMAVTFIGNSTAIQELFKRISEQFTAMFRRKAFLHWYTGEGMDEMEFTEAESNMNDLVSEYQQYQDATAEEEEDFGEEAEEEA", "sequence (Q71U36 whole entry, looked up)": "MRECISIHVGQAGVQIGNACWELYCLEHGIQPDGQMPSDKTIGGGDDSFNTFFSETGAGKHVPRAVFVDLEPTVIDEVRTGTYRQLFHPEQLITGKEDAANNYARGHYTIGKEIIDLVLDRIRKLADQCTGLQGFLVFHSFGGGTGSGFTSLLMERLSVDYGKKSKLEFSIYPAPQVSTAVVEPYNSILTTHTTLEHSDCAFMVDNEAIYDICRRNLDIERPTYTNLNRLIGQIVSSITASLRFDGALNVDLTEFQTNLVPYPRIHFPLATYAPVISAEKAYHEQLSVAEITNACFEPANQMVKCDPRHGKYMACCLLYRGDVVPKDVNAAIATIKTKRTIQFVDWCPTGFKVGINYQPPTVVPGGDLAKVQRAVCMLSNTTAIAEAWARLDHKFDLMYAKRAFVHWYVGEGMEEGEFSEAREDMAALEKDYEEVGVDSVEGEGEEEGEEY", "assay": "(§6) Binding affinity to human recombinant tubulin alpha 1A/tubulin beta chain after 30 mins by fluorescence quenching assay", "type": "protein-complex assay", "in_short": "as §5"}, "[10]": {"biological_target": "Tubulin alpha-1A /beta chains (Homo sapiens) (UniProt Q71U36+P07437)", "sequence (P07437 whole entry, looked up)": "as the sequence (P07437 whole entry, looked up) above", "sequence (Q71U36 whole entry, looked up)": "as the sequence (Q71U36 whole entry, looked up) above", "assay": "as §6", "type": "protein-complex assay", "in_short": "as §5"}, "Sus scrofa [11]": {"species_on_record": "Sus scrofa", "assay": "Inhibition of porcine tubulin polymerization assessed as increase in duration of nucleation phase at 10 uM measured every 94 secs", "in_short": "as §3"}, "Sus scrofa [12]": {"species_on_record": "Sus scrofa", "assay": "Inhibition of porcine tubulin polymerization assessed as decrease in final polymer mass at 10 uM measured every 94 secs", "in_short": "as §3"}, "Sus scrofa [13]": {"species_on_record": "Sus scrofa", "assay": "Inhibition of porcine tubulin polymerization assessed as maximum growth rate at 10 uM measured every 94 secs (reference value: 13 milliOD/min)", "in_short": "as §3"}, "T47D [14]": {"system": "T47D", "assay": "Destabilization of microtubule network in human T47D cells at 0.5 uM after 2 hrs by DAPI staining-based immunofluorescence assay", "type": "cell-based", "in_short": "(§7)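 T47D cells seeded on coverslips and synchronized. Treated 2 h with drug (colchicine 0.5 μM, paclitaxel 100 nM, lankacidin C 1 mM) against a 1% DMSO control. Stained with anti-tubulin antibody and Alexa Fluor 488 secondary, DNA counterstained with DAPI. Imaged by epifluorescence microscopy with a 63× objective.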"}, "Sus scrofa [15]": {"species_on_record": "Sus scrofa", "assay": "Destabilization of rhodamine labeled porcine microtubule assessed as appearance of short strands microtubules at 10 uM after 5 mins by upright fluorescence microscopic analysis"}, "[16]": {"assay": "Cytotoxicity against human HeLa cells assessed as decrease in cell viability after 72 hrs by CellTiter-Blue assay", "type": "functional, cell-based", "in_short": "(§8)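 HeLa cells in DMEM with 10% FBS; T47D cells in RPMI1640 with 10% FBS, insulin and pyruvate. Cells seeded at 2000 per well 24 h before treatment. Triplicate wells given increasing drug concentrations in DMSO for 48, 72 or 96 h. Viability read by CellTiter-Blue fluorescence (560ex/590em) after 2–4 h with reagent. Run twice; mean and SEM reported.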"}, "Sus scrofa [17]": {"species_on_record": "Sus scrofa", "assay": "Induction of porcine tubulin polymerization assessed as doubling of final polymer mass at 100 uM measured every 94 secs", "in_short": "as §2"}, "Sus scrofa [18]": {"species_on_record": "Sus scrofa", "assay": "Induction of porcine tubulin polymerization assessed as decrease in duration of nucleation phase at 10 uM measured every 94 secs", "in_short": "as §2"}, "Sus scrofa [19]": {"species_on_record": "Sus scrofa", "assay": "Induction of porcine tubulin polymerization assessed as maximum growth rate at 100 uM measured every 94 secs (reference value: 13 milliOD/min)", "in_short": "as §2"}, "Sus scrofa [20]": {"species_on_record": "Sus scrofa", "assay": "Induction of porcine tubulin polymerization assessed as bypass of nucleation phase at 100 uM measured every 94 secs", "in_short": "as §2"}, "[21]": {"assay": "Cytotoxicity against human HeLa cells assessed as decrease in cell viability after 96 hrs by CellTiter-Blue assay", "type": "functional, cell-based", "in_short": "as §8"}, "[22]": {"assay": "Inhibition of flutax-2 binding to porcine microtubule assessed as flutax-2 EC50 at 128 uM after 1 hr by fluorescence assay (reference value: 248 +/- 50 nM)", "parameters": "species or system Sus scrofa"}, "T47D [23]": {"system": "T47D", "assay": "Stabilization of interphase microtubule network in human T47D cells assessed as disruption of mitotic spindles at 1 mM after 2 hrs by DAPI staining-based immunofluorescence assay", "type": "cell-based", "in_short": "as §7"}, "[24]": {"assay": "Cytotoxicity against human T47D cells assessed as decrease in cell viability after 96 hrs by CellTiter-Blue assay", "type": "functional, cell-based", "in_short": "as §8"}, "[25]": {"assay": "Cytotoxicity against human T47D cells assessed as decrease in cell viability after 48 hrs by CellTiter-Blue assay", "type": "functional, cell-based", "in_short": "as §8"}, "T47D [26]": {"system": "T47D", "assay": "Stabilization of interphase microtubule network in human T47D cells at 1 mM after 2 hrs by DAPI staining-based immunofluorescence assay", "type": "cell-based", "in_short": "as §7"}, "[27]": {"assay": "Binding affinity to paclitaxel binding site of porcine microtubule after 1 hr by Michaelis-Menten plot analysis", "parameters": "species or system Sus scrofa", "conditions": "read-out: Kd(app)"}, "[28]": {"assay": "Cytotoxicity against human HeLa cells assessed as decrease in cell viability after 48 hrs by CellTiter-Blue assay", "type": "functional, cell-based", "in_short": "as §8"}}, "note": "The source made the active and inactive calls. The calls are words filed in the database; no cut-off is given here."}
{"smiles": "CC(=O)O[C@H]1C(=O)[C@@]2(C)[C@H]([C@H](OC(=O)c3ccccc3)[C@]3(O)C[C@H](OC(=O)[C@H](O)[C@@H](NC(=O)c4ccccc4)c4ccccc4)C(C)=C1C3(C)C)[C@]1(OC(C)=O)CO[C@@H]1C[C@@H]2O", "values": [{"measurement": "Activity", "setting": "T47D [1]", "value": "Active"}, {"measurement": "Activity", "setting": "Sus scrofa [2]", "value": "Active"}, {"measurement": "Activity", "setting": "Sus scrofa [3]", "value": "Active"}, {"measurement": "Vmax (milli optical density/minute)", "setting": "Sus scrofa [4]", "value": 21}, {"measurement": "Activity", "setting": "T47D [5]", "value": "Active"}, {"measurement": "Activity", "setting": "Sus scrofa [6]", "value": "Active"}]}
{"smiles": "CC(=O)O[C@@H]1/C=C/C(C)=C/C[C@H](O)/C=C/C(C)=C/[C@@H](NC(=O)C(C)O)[C@]2(C)C(=O)O[C@H](C1)[C@@H](C)C2=O", "note": "(stereo not given in full)", "values": [{"measurement": "Kd", "setting": "[7]", "value": 1100, "unit": "µM"}, {"measurement": "Activity", "setting": "Sus scrofa [8]", "value": "Dose-dependent effect"}, {"measurement": "Kd", "setting": "[9]", "value": 654, "unit": "µM"}, {"measurement": "Activity", "setting": "[10]", "value": "Dose-dependent effect"}]}
{"smiles": "COC(=O)Nc1nc2cc(C(=O)c3ccccc3)ccc2[nH]1", "values": [{"measurement": "inhibition", "setting": "Sus scrofa [11]", "value": "Active"}, {"measurement": "inhibition", "setting": "Sus scrofa [12]", "value": "Active"}, {"measurement": "Vmax (milli optical density/minute)", "setting": "Sus scrofa [13]", "value": 4}]}
{"smiles": "COc1cc2c(c(OC)c1OC)-c1ccc(OC)c(=O)cc1[C@@H](NC(C)=O)CC2", "values": [{"measurement": "Activity", "setting": "T47D [14]", "value": "Active"}, {"measurement": "Activity", "setting": "Sus scrofa [15]", "value": "Active"}]}
{"smiles": "CC(=O)C(=O)N[C@@H]1/C=C(\\C)C=C[C@@H](O)C/C=C(C)/C=C/[C@@H](O)C[C@H]2OC(=O)[C@]1(C)C(=O)[C@@H]2C", "values": [{"measurement": "IC50", "setting": "[16]", "value": 324, "unit": "µM"}, {"measurement": "Activity", "setting": "Sus scrofa [2]", "value": "Active"}, {"measurement": "Activity", "setting": "Sus scrofa [17]", "value": "Active"}, {"measurement": "Kd", "setting": "[7]", "value": 546, "unit": "µM"}, {"measurement": "Activity", "setting": "Sus scrofa [8]", "value": "Dose-dependent effect"}, {"measurement": "Activity", "setting": "Sus scrofa [18]", "value": "Active"}, {"measurement": "Vmax (milli optical density/minute)", "setting": "Sus scrofa [19]", "value": 35}, {"measurement": "Activity", "setting": "Sus scrofa [3]", "value": "Active"}, {"measurement": "Activity", "setting": "Sus scrofa [20]", "value": "Active"}, {"measurement": "IC50", "setting": "[21]", "value": 224, "unit": "µM"}, {"measurement": "Vmax (milli optical density/minute)", "setting": "Sus scrofa [4]", "value": 18}, {"measurement": "EC50", "setting": "[22]", "value": 0.921, "unit": "µM"}, {"measurement": "Activity", "setting": "T47D [23]", "value": "Active"}, {"measurement": "IC50", "setting": "[24]", "value": 11.1, "unit": "µM"}, {"measurement": "IC50", "setting": "[25]", "value": 202, "unit": "µM"}, {"measurement": "Activity", "setting": "T47D [26]", "value": "Active"}, {"measurement": "Kd", "setting": "[27]", "value": 50, "unit": "µM"}, {"measurement": "IC50", "setting": "[28]", "value": 1080, "unit": "µM"}, {"measurement": "Kd", "setting": "[9]", "value": 1060, "unit": "µM"}, {"measurement": "Activity", "setting": "[10]", "value": "Dose-dependent effect"}]}
